FID counter: displaces DNA intercalator in HCV helicase counter-screen; DNA fluorescent intercalator displacement, fluorescence; inhibition, % at 7.9 µM; actives 0.17% (n = 290,000); AID 1845; in the data active means inhibition above about 37%;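 further: 0% = vehicle and 100% = reference compound; higher means more ethidium bromide displaced from hairpin DNA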
ANO1 activ: activators or potentiators of mouse TMEM16A chloride channel; B-score at 10 µM; HEK293 TMEM16A/YFP-H148Q/I152L, iodide quench fluorescence; active compounds read low; AID 623877; actives 0.3% (n = 340,000); Q8BHY3;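 active means fluorescence-ratio B-score plate-corrected deviation score at least 3 library SD below zero, with starting fluorescence score within 5 deviations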;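 further: channel opened by trigger with iodide after compound preincubation; score built on the fluorescence ratio of max minus min over baseline; more negative score means more quench and so TMEM16A activation or potentiation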
Target sequence (Q8BHY3 whole entry, looked up): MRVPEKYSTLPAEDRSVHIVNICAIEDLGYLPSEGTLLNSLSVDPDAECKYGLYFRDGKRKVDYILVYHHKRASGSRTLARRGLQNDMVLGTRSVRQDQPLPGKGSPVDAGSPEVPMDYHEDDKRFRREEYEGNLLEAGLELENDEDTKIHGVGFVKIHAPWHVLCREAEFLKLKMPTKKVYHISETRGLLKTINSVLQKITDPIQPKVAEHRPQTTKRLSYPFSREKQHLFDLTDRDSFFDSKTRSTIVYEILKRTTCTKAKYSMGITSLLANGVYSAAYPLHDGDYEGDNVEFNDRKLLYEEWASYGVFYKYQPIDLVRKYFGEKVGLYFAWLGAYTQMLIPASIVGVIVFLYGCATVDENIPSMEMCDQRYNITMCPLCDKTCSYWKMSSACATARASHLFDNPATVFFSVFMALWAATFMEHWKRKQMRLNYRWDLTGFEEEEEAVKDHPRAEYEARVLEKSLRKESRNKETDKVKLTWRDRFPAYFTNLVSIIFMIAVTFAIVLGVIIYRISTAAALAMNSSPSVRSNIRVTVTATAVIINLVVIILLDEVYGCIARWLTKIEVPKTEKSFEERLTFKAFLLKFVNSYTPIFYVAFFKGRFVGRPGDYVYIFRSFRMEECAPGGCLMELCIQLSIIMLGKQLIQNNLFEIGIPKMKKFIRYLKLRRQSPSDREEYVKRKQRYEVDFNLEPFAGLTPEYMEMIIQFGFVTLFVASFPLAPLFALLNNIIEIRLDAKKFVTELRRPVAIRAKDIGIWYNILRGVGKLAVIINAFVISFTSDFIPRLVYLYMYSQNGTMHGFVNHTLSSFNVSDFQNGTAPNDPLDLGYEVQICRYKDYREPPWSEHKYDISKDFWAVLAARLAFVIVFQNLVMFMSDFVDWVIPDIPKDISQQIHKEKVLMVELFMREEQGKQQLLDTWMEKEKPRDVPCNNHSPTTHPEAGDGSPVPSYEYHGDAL
UBC13 inh: blocks human UBC13 polyubiquitin chain formation; TR-FRET; actives 0.47% (n = 330,000); inhibition, % at 20 µM; in the data active means inhibition above about 45%, passing the limit was not always enough; inconclusive means no clear call, values can overlap the other calls
ANO1 block: inhibitors of mouse TMEM16A calcium-activated chloride channel; HEK293 TMEM16A/YFP iodide influx fluorescence, ionomycin; normalized B-score (activity score, 25-100; higher = stronger inhibition) at 10 µM; actives 1.2% (n = 310,000);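 active means ratio plate-corrected score three or more library SD toward inhibition, starting fluorescence score within five deviations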;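 further: score derived from kinetic fluorescence span divided by baseline fluorescence per well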
Apaf1 inhib: inhibitors of human Apaf-1 apoptosome; reconstituted apoptosome caspase-3 activity, DEVD-Rh110 fluorescence; inhibition, % at 20 µM; actives 0.71% (n = 330,000); AID 489030; active means inhibition of at least 40% at 20 µM;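 further: plate controls were DMSO wells for no effect and DEVD-CHO caspase inhibitor wells for full effect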
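Material: cell-free apoptosome with Apaf-1, procaspase-3 and caspase-9; Buffer or medium: Hepes pH 7.5 with detergent and BSA; Reagent: cytochrome c trigger plus (Z-DEVD)2-Rh110 caspase-3 substrate; Times: compound with Apaf-1, dATP, procaspase-3 30 min, then 50 min reaction, room temperature; Technique: Rh110 fluorescence intensity.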
Active calls of the source: *; i = inactive; u = inconclusive; x = not tested or not shown. Rows were chosen to be rich in hits. Some 2.4% of all compounds tested hit in one or more screens of this group.

SMILES | FID counter | ANO1 activ | UBC13 inh | ANO1 block | Apaf1 inhib
COc1ccccc1N1CCN(CCCNC(=O)C2CCCN(c3ncnc4c3nc3n4CCCCC3)C2)CC1 (configuration not stated) | 23.1 | i | 23.3 | i | 12.2
O=C(NC(Nc1nc2ccc([N+](=O)[O-])cc2s1)(C(F)(F)F)C(F)(F)F)c1cccnc1 | -3.2 | i | -16.7 | 100* | 9.0
COc1ccc(Cc2noc(CN3CCN(Cc4cccc(Cl)c4)CC3)n2)cc1OC | -11.3 | i | 5.5 | i | 1.7
Cc1ccc(C)c(-c2cc(C(=O)NNC(=S)NCC(C)C)c3ccccc3n2)c1 | -17.3 | i | -27.8 | 100* | 17.3
Cc1cc(C)n(Cc2ccc(NC(=O)c3c([N+](=O)[O-])c(C)nn3C)cc2)n1 | -13.3 | i | -0.4 | i | -11.3
CC(=O)CCC(=O)OCC(=O)Nc1ccc(SC(F)F)cc1 | 5.1 | i | -1.9 | i | -0.8
Cc1ccc(S(=O)(=O)N2CCC(=O)N(C(COCc3cccc(Cl)c3)Cc3ccccc3)CC2)cc1 (configuration not stated) | -32.5 | -11.3* | 11.5 | i | 22.9
FC(F)(F)Oc1ccc(NC(=S)Nc2ccc(OC(F)(F)F)cc2)cc1 | 0.9 | i | -6.1 | 25* | -3.2
CC(=O)N(c1ccc(C)cc1)c1nc(C)cc(C)c1C#N | -10.4 | i | 3.7 | i | -0.6
CC(=O)CSc1nnc(-c2ccc3c(c2)OCO3)o1 | -1.7 | -15.9* | -4.0 | i | 11.1
O=C(Nc1ccccc1Cl)c1ccc2c(=O)n3c(nc2c1)CCC3 | x | i | -3.9 | x | -6.3
CCn1c(CSCc2ccc(C)cc2)nnc1SCC(=O)N1CCN(c2ccccc2)CC1 | -46.0 | i | -7.2 | 25* | 25.1
O=C(CSc1nnnn1Cc1ccccc1)Nc1ccccc1 | -7.0 | i | -10.6 | i | -15.2
O=S(=O)([N-]c1nc2ccccc2nc1-[n+]1ccc(-c2ccncc2)cc1)c1ccccc1 | 5.5 | -5.26* | -4.3 | i | -8.1
CCn1c(=NC(=O)c2cccc(N3C(=O)CCC3=O)c2)sc2c(OC)ccc(OC)c21 | -2.6 | -6.38* | u | i | 24.9
CN(C)S(=O)(=O)c1cccc(NC(=O)COC(=O)c2ccc3ccccc3n2)c1 | x | i | 6.1 | x | -5.4
COC(=O)c1ccc(CN2CCc3ccc(NC(=O)c4ccncc4)cc3C2)cc1 | -5.6 | i | -3.6 | 100* | 26.6
Cc1ccc2c(c1)N(CCC(=O)NC1CCCCC1C)C(=O)CO2 (configuration not stated) | -25.5 | i | -10.9 | i | -0.7
O=c1c(C(c2ccccc2)c2c(O)sc3ccccc3c2=O)c(O)sc2ccccc12 | -10.1 | i | -8.8 | 100* | 19.7
Cc1ccc2c(c1)CCCN2S(=O)(=O)c1cccc(C(=O)Nc2ccccc2C(=O)O)c1 | 22.7 | i | -19.2 | 100* | 4.4
CCN(CC)CCN(C(=O)CCS(=O)(=O)c1ccccc1)c1nc2cc(C)cc(C)c2s1 | 13.8 | i | 9.0 | i | 35.0
CCOc1ccccc1C(=O)OCC(=O)Nc1cc(S(=O)(=O)N2CCOCC2)ccc1C | x | -42* | 5.9 | x | -9.9
C#CCOCCOCCOCCNc1nc(N2CCOCC2)nc(N2CCN(C(=O)CCCCCCCCCCNC(=O)Cn3cc(CCCCCN)nn3)CC2)n1 | x | i | 28.5 | i | 25.7
Cc1nn(-c2ccc(C(F)(F)F)cn2)c(C)c1Oc1ccccc1O | -16.4 | -33.8* | -13.6 | i | 22.9
Cc1ccc(F)c(NC(=S)Nc2cccc3ccccc23)c1 | 1.1 | i | -29.9 | i | 78.2*
SMILES | FID counter | ANO1 activ | UBC13 inh | ANO1 block | Apaf1 inhib
Cc1ccc(C(=O)c2c3ccc(N)cc3nn2CCC(N)=O)cc1 | -19.5 | i | -86.7 | i | 82.0*
C#CC(C)(CC)NC(=O)c1cc2cccc(CC=C)c2oc1=O (configuration not stated) | -4.0 | i | 17.6 | i | -4.1
Cc1ccsc1/C=N/NC(=O)c1cc(-c2ccncc2)nc2ccccc12 | -13.3 | -4.97* | -5.8 | i | 9.3
Cc1ccc([C@H]2C(C#N)=C(N)Oc3cc(C)oc(=O)c32)o1 | 1.5 | -4.62* | 3.0 | i | -2.4
Nc1cccc2c1nnn2C1OC(CO)C(O)C(O)C1O (configuration not stated) | 1.0 | i | 4.4 | i | 1.2
CCN(CC#CCC1(O)c2ccccc2-c2ccccc21)C(C)C | 4.0 | i | -4.7 | i | 9.7
N#CC1=C(N)NC(SCc2ccccc2)=C(C#N)C12CCCC2 | -11.6 | -5.09* | 20.9 | i | 12.2
CC(=O)OC(C)=O | x | i | 1.3 | x | -9.2
Cc1c(CC(=O)O)c(=O)oc2c(C)c(OCc3nn[nH]n3)ccc12 | 5.2 | -4.94* | 7.5 | i | -6.3
O=C(NC(=S)NC1C2CC3CC(C2)CC1C3)c1ccccc1 (configuration not stated) | -23.6 | -4.69* | 1.2 | i | 14.9
O=C1CC(c2ccc3c(c2)OCO3)c2cc3c(cc2N1)OCCO3 (configuration not stated) | -12.3 | -5.13* | 10.0 | i | 3.0
N#CC1=C(N)NC(SCC(=O)Nc2ccc(Br)cc2)=C(C#N)C12CCCCC2 | -4.3 | i | 7.6 | 100* | 16.7
CC(=O)c1cccc(NC(=O)CSc2nc3ccccc3c(=O)n2CCCN2CCOCC2)c1 | x | i | 4.8 | x | -0.3
NS(=O)(=O)c1ccc(CCNC(=S)NC(=O)c2ccccc2Br)cc1 | x | i | -1.6 | x | 7.6
O=C(Nc1cc(-c2ccccc2)sc1C(=O)O)c1cccc(F)c1 | 13.7 | i | -9.3 | 100* | 11.1
Cc1cc(=O)oc2cc(NC(=O)C(C)N3C(=O)C4CCCCC4C3=O)ccc12 (configuration not stated) | x | i | 2.1 | x | 1.6
CCCCC(=O)Nc1c2c(nn1-c1cccc(C)c1C)CS(=O)(=O)C2 | -3.3 | x | -0.5 | i | -2.2
COc1cccc(CNC(=O)[C@@H](C)N2C(=O)N3CCc4c([nH]c5ccc(OC)cc45)C3(C)C2=O)c1 (some centres not stated) | -34.4 | i | 8.3 | i | 14.2
Cc1ccc(CNC(=O)C2CCCN2C(=O)Nc2ccc(F)cc2)cc1 (configuration not stated) | -6.9 | i | 1.7 | i | 1.3
Cc1ccc(S(=O)(=O)N2CCCCC2)cc1C(=O)Nc1ccc(S(=O)(=O)Nc2ncccn2)cc1 | -33.3 | i | -12.9 | i | 8.0
O=[N+]([O-])c1cnc(Sc2ccncn2)s1 | 2.4 | i | 6.8 | 25* | -1.2
CCN(c1ccc(OC)cc1)S(=O)(=O)c1ccc2c(c1)CC(C)N2C(=O)C1CC1 (configuration not stated) | -52.1 | i | 7.3 | i | 15.5
Cc1ccc(S(=O)(=O)N(C)C)cc1NC(=O)c1cc(=O)[nH]c2ccccc12 | -4.5 | -6.56* | -7.2 | i | -16.6
CCCNC(=O)OC[C@H]1O[C@H](CCO/N=C(\C)CCN2CCc3nc(-c4ccccc4)c(-c4ccccc4)cc3C2)C=C[C@@H]1Oc1ccc(OC)cc1 | -21.4 | x | 29.5 | i | 52.8*
CC(=O)Nc1nnc(-c2ccc3c(c2)CCCC3)o1 | -8.4 | i | 3.0 | i | 6.7
